Source: ChEMBL document CHEMBL1681759, “Synthesis and biological evaluation of benzimidazole-5-carbohydrazide derivatives as antimalarial, cytotoxic and antitubercular agents” (Bioorg Med Chem, 2011)
Converted amounts (≈) assume the structure as drawn.

Test system: Mycobacterium tuberculosis
Experiment: Antimycobacterial activity against multidrug-resistant Mycobacterium tuberculosis clinical isolate after 5 days by tetrazolium microplate assay
Type: functional
Conditions: 120 h
Outline: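 Tetrazolium microplate assay run in 7H9GC broth. DMSO stocks (4 mg/mL) were diluted to final 0.4–25 µg/mL. Isoniazid (0.125–32 µg/mL) and rifampin (0.063–16 µg/mL) were positive controls; inoculum-only and DMSO controls were included. Plates were incubated 5 days at 37 °C, then an MTT-Tween 80 mix was added and incubation continued 24 h at 37 °C. Run in triplicate. MIC = lowest concentration preventing the yellow-to-purple colour change.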

SMILES	MIC [µg/mL]
O=C(NNC(=O)c1ccc2[nH]c(-c3ccc([N+](=O)[O-])o3)nc2c1)c1cccc(Oc2ccccc2)c1	25 (≈ 51.7 µM)
CO[C@H]1/C=C/O[C@@]2(C)Oc3c(C)c(O)c4c(O)c(c(/C=N/N5CCN(C)CC5)c(O)c4c3C2=O)NC(=O)/C(C)=C\C=C\[C@H](C)[C@H](O)[C@@H](C)[C@@H](O)[C@@H](C)[C@H](OC(C)=O)[C@@H]1C [RIFAMPIN]	2 (≈ 2.43 µM)
COc1cccc(C(=O)NNC(=O)c2ccc3[nH]c(-c4ccc([N+](=O)[O-])o4)nc3c2)c1	25 (≈ 59.3 µM)
NNC(=O)c1ccncc1 [ISONIAZID]	4 (≈ 29.2 µM)
O=C(O)c1ccc2[nH]c(-c3ccc([N+](=O)[O-])o3)nc2c1	> 25
O=C(NNC(=O)c1cc2ccccc2cc1O)c1ccc2[nH]c(-c3ccc([N+](=O)[O-])s3)nc2c1	> 25
COc1cccc(C(=O)NNC(=O)c2ccc3[nH]c(-c4ccc([N+](=O)[O-])s4)nc3c2)c1	25 (≈ 57.2 µM)
O=CNNC(=O)c1ccc2[nH]c(-c3ccc([N+](=O)[O-])o3)nc2c1	> 25
COc1ccc(C(=O)NNC(=O)c2ccc3[nH]c(-c4ccc([N+](=O)[O-])o4)nc3c2)cc1OC	25 (≈ 55.4 µM)
COc1cc(C(=O)NNC(=O)c2ccc3[nH]c(-c4ccc([N+](=O)[O-])s4)nc3c2)cc(OC)c1OC	> 25
COc1cc(C(=O)NNC(=O)c2ccc3[nH]c(-c4ccc([N+](=O)[O-])o4)nc3c2)cc(OC)c1OC	25 (≈ 51.9 µM)
O=C(NNC(=O)c1ccc2[nH]c(-c3ccc([N+](=O)[O-])o3)nc2c1)c1ccccc1	6.25 (≈ 16 µM)
